{"data": "Measured values of several laboratories", "observed": "cell growth or viability"}
{"Compound": "COc1cc([C@@H]2c3cc4c(cc3[C@@H](O[C@@H]3O[C@@H]5CO[C@@H](C)O[C@H]5[C@H](O)[C@H]3O)[C@H]3COC(=O)[C@H]23)OCO4)cc(OC)c1O", "cell line": "human Skin fibroblast", "setting": "48 h", "IC50": "5 µM"}
{"Compound": "CC(C)c1cc(-c2n[nH]c(=O)n2-c2ccc3c(ccn3C)c2)c(O)cc1O", "cell line": "BT-474", "assay": "imaging", "setting": "24 h", "IC50": "0.412 µM"}
{"Compound": "CC(=O)O[C@H]1C(=O)[C@@]2(C)[C@H]([C@H](OC(=O)c3ccccc3)[C@]3(O)C[C@H](OC(=O)[C@H](O)[C@@H](NC(=O)c4ccccc4)c4ccccc4)C(C)=C1C3(C)C)[C@]1(OC(C)=O)CO[C@@H]1C[C@@H]2O", "cell line": "KB 3-1", "assay": "MTT", "IC50": "0.00772 µM"}
{"Compound": "O=C(O)c1ccc2c(c1)nc(Nc1cccc(Cl)c1)c1ccncc12", "cell line": "HD-MB03", "IC50": "0.501 µM"}
{"Compound": "O=C(N/N=C/c1c(O)ccc2ccccc12)c1cc(-c2ccc3ccccc3c2)n[nH]1", "cell line": "WM278", "assay": "MTS", "setting": "24 h", "IC50": "29 µM"}
{"Compound": "COc1cccc2c1C(=O)c1c(O)c3c(c(O)c1C2=O)C[C@@](O)(C(=O)CO)C[C@@H]3O[C@H]1C[C@H](N)[C@H](O)[C@H](C)O1", "cell line": "U373 MG", "assay": "SRB", "IC50": "0.88 µM"}
{"Compound": "Cn1c(-c2nnc(NC(=O)c3cc4c([nH]c5ccccc54)c(-c4ccc(F)cc4)n3)s2)cc2ccccc21", "cell line": "BT-474", "assay": "MTT", "setting": "72 h", "IC50": "18.4 µM"}
{"Compound": "CCOC(=O)c1sc(=NN=C(C)c2c(O)c3ccccc3oc2=O)n(CC)c1C", "cell line": "human Skin fibroblast", "assay": "MTT", "setting": "48 h", "IC50": "> 100 µM"}
{"Compound": "COc1cccc2c1C(=O)c1c(O)c3c(c(O)c1C2=O)C[C@@](O)(C(=O)CO)C[C@@H]3O[C@H]1C[C@H](N)[C@H](O)[C@H](C)O1", "cell line": "BT-474", "assay": "MTT", "setting": "48 h", "IC50": "0.8 µg/mL"}
{"Compound": "CCn1c(C)c(C(C)=O)sc1=NN=C(C)c1c(O)c2ccccc2oc1=O", "cell line": "human Skin fibroblast", "assay": "MTT", "setting": "48 h", "IC50": "> 100 µM"}
{"Compound": "COc1cccc2c1C(=O)c1c(O)c3c(c(O)c1C2=O)C[C@@](O)(C(=O)CO)C[C@@H]3O[C@H]1C[C@H](N)[C@H](O)[C@H](C)O1", "cell line": "human Skin fibroblast", "assay": "MTT", "setting": "48 h", "IC50": "0.16 µM"}
{"Compound": "CC[C@H](C)[C@@H]([C@@H](CC(=O)N1CCC[C@H]1[C@H](OC)[C@@H](C)C(=O)N[C@@H](Cc1ccccc1)C(=O)O)OC)N(C)C(=O)[C@@H](NC(=O)[C@@H](NC)C(C)C)C(C)C", "cell line": "M21", "assay": "MTT", "setting": "72 h", "IC50": "> 1 µM"}
{"Compound": "COc1cccc2c1C(=O)c1c(O)c3c(c(O)c1C2=O)C[C@@](O)(C(=O)CO)C[C@@H]3O[C@H]1C[C@H](N)[C@H](O)[C@H](C)O1", "cell line": "MB002", "setting": "7 days", "IC50": "0.0645 µM"}
{"Compound": "Cc1ccc2[nH]c(=O)c3cc(C(=O)NCCCN(C)Cc4ccccc4)sc3c2c1", "cell line": "CFPAC-1", "assay": "MTT", "setting": "24 h", "IC50": "16.8 µM"}
{"Compound": "CCn1c(-c2nnc(NC(=O)c3cc4c([nH]c5ccccc54)c(-c4cc(OC)c(OC)c(OC)c4)n3)s2)cc2ccccc21", "cell line": "BT-474", "assay": "MTT", "setting": "72 h", "IC50": "19.5 µM"}
{"Compound": "Nc1nc2[nH]cc(CCc3ccc(C(=O)N[C@@H](CCC(=O)O)C(=O)O)cc3)c2c(=O)[nH]1", "cell line": "MB002", "setting": "7 days", "IC50": "0.0635 µM"}
{"Compound": "CNC(=S)NN=C(C)c1c(O)c2ccccc2oc1=O", "cell line": "human Skin fibroblast", "assay": "MTT", "setting": "48 h", "IC50": "> 100 µM"}
{"Compound": "CCn1c(-c2nnc(NC(=O)c3cc4c([nH]c5ccccc54)c(-c4ccc(OC)cc4)n3)s2)cc2ccccc21", "cell line": "BT-474", "assay": "MTT", "setting": "72 h", "IC50": "20.1 µM"}
{"Compound": "O=C(NCc1ccc(CO)cc1)c1c[nH]c2ccc(Cl)cc12", "cell line": "SK-N-BE", "assay": "MTT", "IC50": "15 µM"}
{"Compound": "CCc1cc2c(cc1N1CCC(N3CCOCC3)CC1)C(C)(C)c1[nH]c3cc(C#N)ccc3c1C2=O", "cell line": "MB002", "setting": "7 days", "IC50": "0.396 µM"}
{"Compound": "Cn1c(-c2nnc(NC(=O)c3cc4c([nH]c5ccccc54)c(-c4ccccc4)n3)s2)cc2ccccc21", "cell line": "BT-474", "assay": "MTT", "setting": "72 h", "IC50": "17.6 µM"}
{"Compound": "CC(=NN=C1SC(C)C(=O)N1C)c1c(O)c2ccccc2oc1=O (centres unmarked)", "cell line": "human Skin fibroblast", "assay": "MTT", "setting": "48 h", "IC50": "> 100 µM"}
{"Compound": "CCN1CCN(Cc2ccc(Nc3ncc(F)c(-c4cc(F)c5nc(C)n(C(C)C)c5c4)n3)nc2)CC1", "cell line": "MB002", "setting": "7 days", "IC50": "0.0719 µM"}
{"Compound": "CCn1c(-c2nnc(NC(=O)c3cc4c([nH]c5ccccc54)c(-c4ccc(C)cc4)n3)s2)cc2ccccc21", "cell line": "BT-474", "assay": "MTT", "setting": "72 h", "IC50": "19.5 µM"}
{"Compound": "COc1cc(Nc2nccc(-c3cnn4nc(OC)ccc34)n2)cc(C(F)(F)F)c1", "cell line": "SW948", "assay": "ATP luminescence", "IC50": "3 µM"}
{"Compound": "CC(=NN=c1sc(N=Nc2ccc(C)cc2)c(C)n1C)c1c(O)c2ccccc2oc1=O", "cell line": "human Skin fibroblast", "assay": "MTT", "setting": "48 h", "IC50": "> 100 µM"}
{"Compound": "N#Cc1ccc(COC[C@H]2O[C@@H](n3c(NCc4ccc(Cl)c(Cl)c4)nc4c(N)ncnc43)[C@H](O)[C@@H]2O)cc1", "cell line": "HD-MB03", "IC50": "3.36 µM"}
{"Compound": "CNc1ncc2cc(-c3ccc(-c4cccc(C)n4)cc3Cl)c(=O)n(C[C@H]3OC[C@H](N)CO3)c2n1", "cell line": "CFPAC-1", "assay": "MTT", "setting": "24 h", "IC50": "23.9 µM"}
{"Compound": "CC(C)C[C@H](NC(=O)[C@H](Cc1ccccc1)NC(=O)c1cnccn1)B(O)O", "cell line": "SK-LU-1", "assay": "ATP luminescence", "IC50": "0.01 µM"}
{"Compound": "CC1(C)[C@@H](O)CC[C@]2(C)[C@H]3C(=O)C=C4[C@@H]5C[C@@](C)(C(=O)O)CC[C@]5(C)CC[C@@]4(C)[C@]3(C)CC[C@@H]12", "cell line": "human Skin fibroblast", "assay": "MTT", "setting": "48 h", "IC50": "48.2 µM"}
{"Compound": "CC[C@]1(O)C[C@H]2CN(CCc3c([nH]c4ccccc34)[C@@](C(=O)OC)(c3cc4c(cc3OC)N(C=O)[C@H]3[C@@](O)(C(=O)OC)[C@H](OC(C)=O)[C@]5(CC)C=CCN6CC[C@]43[C@@H]65)C2)C1", "cell line": "KB 3-1", "assay": "MTT", "IC50": "0.00744 µM"}
{"Compound": "Cc1nc(Nc2ncc(C(=O)Nc3c(C)cccc3Cl)s2)cc(N2CCN(CCO)CC2)n1", "cell line": "MB002", "setting": "7 days", "IC50": "2.65 µM"}
{"Compound": "CC(=NN=C1SCC(=O)N1C)c1c(O)c2ccccc2oc1=O", "cell line": "human Skin fibroblast", "assay": "MTT", "setting": "48 h", "IC50": "> 100 µM"}
{"Compound": "Cn1c(=O)n(-c2ccc(C(C)(C)C#N)cc2)c2c3cc(-c4cnc5ccccc5c4)ccc3ncc21", "cell line": "MB002", "setting": "7 days", "IC50": "0.031 µM"}
{"Compound": "CCN1C(=O)C(C)SC1=NN=C(C)c1c(O)c2ccccc2oc1=O (centres unmarked)", "cell line": "human Skin fibroblast", "assay": "MTT", "setting": "48 h", "IC50": "> 100 µM"}
{"Compound": "O=C(Nc1nnc(-c2cc3ccccc3[nH]2)s1)c1cc2c([nH]c3ccccc32)c(-c2ccc(Cl)cc2)n1", "cell line": "BT-474", "assay": "MTT", "setting": "72 h", "IC50": "8.68 µM"}
{"Compound": "CCOC(=O)c1sc(=NN=C(C)c2c(O)c3ccccc3oc2=O)n(C)c1C", "cell line": "human Skin fibroblast", "assay": "MTT", "setting": "48 h", "IC50": "> 100 µM"}
{"Compound": "Oc1ccc(Nc2nc(-c3ccc(Cl)cc3)cs2)cc1", "cell line": "WM278", "assay": "MTS", "setting": "24 h", "IC50": "20 µM"}
